The source made the active and inactive calls. The calls are words filed in the database; no cut-off is given here.
What was measured:
Diaporthe ampelina [1] = experiment: Antifungal activity against Diaporthe ampelina assessed as growth inhibition after 144 hr by NCCLS M27-A broth microdilution method; format: functional, organism-based
Procedure, shortened: (§1)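 Broth microdilution adapted from the NCCLS M27-A yeast method for conidia-forming filamentous plant pathogens. Growth inhibition was read at 48 h and 72 h for Botrytis cinerea, and at 120 h and 144 h for Phomopsis viticola and P. obscurans. The highest concentration tested was 30 μM. Captan served as the internal standard. Means were compared by ANOVA with Fisher's protected LSD.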

Phomopsis obscurans [2] = experiment: Antifungal activity against Phomopsis obscurans assessed as growth inhibition at 30 uM after 144 hr by NCCLS M27-A broth microdilution method; format: functional, organism-based; details: Paraphomopsis obscurans; procedure, shortened: as §1
[3] = Octanol-water partition coefficient, log P of the compound by HPLC analysis; format: physicochemical
Procedure, shortened: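 Log P was estimated by isocratic reversed-phase HPLC on a Gemini C18 column (5 μm, 4.6 × 150 mm). The mobile phase was MeOH/H2O/2% HCOOH in H2O (55:43:2, w/w) at 1.0 mL/min and 37 °C, with samples dissolved in the mobile phase. Capacity factor K = (t1 − t0)/t0, with t0 taken from D2O. […] At least 5 injections were made.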

Phomopsis obscurans [4] = experiment: Antifungal activity against Phomopsis obscurans assessed as growth inhibition after 144 hr by NCCLS M27-A broth microdilution method; format: functional, organism-based; details: Paraphomopsis obscurans; procedure, shortened: as §1
Phomopsis obscurans [5] = experiment: Antifungal activity against Phomopsis obscurans assessed as growth inhibition after 120 hr by NCCLS M27-A broth microdilution method; format: functional, organism-based; details: Paraphomopsis obscurans; procedure, shortened: as §1
Botrytis cinerea [6] = experiment: Antifungal activity against Botryotinia fuckeliana assessed as growth inhibition after 48 hr by NCCLS M27-A broth microdilution method; format: functional, organism-based; procedure, shortened: as §1
Botrytis cinerea [7] = experiment: Antifungal activity against Botryotinia fuckeliana assessed as growth inhibition after 72 hr by NCCLS M27-A broth microdilution method; format: functional, organism-based; procedure, shortened: as §1
Diaporthe ampelina [8] = experiment: Antifungal activity against Diaporthe ampelina assessed as growth inhibition after 120 hr by NCCLS M27-A broth microdilution method; format: functional, organism-based; procedure, shortened: as §1
Diaporthe ampelina [9] = experiment: Antifungal activity against Diaporthe ampelina assessed as growth inhibition at 30 uM after 144 hr by NCCLS M27-A broth microdilution method; format: functional, organism-based; procedure, shortened: as §1

| SMILES | Activity (Diaporthe ampelina [1]) | Activity (Phomopsis obscurans [2]) | logP ([3]; read-out: logP) | Activity (Phomopsis obscurans [4]) | Activity (Phomopsis obscurans [5]) | Activity (Botrytis cinerea [6]) | Activity (Botrytis cinerea [7]) | logP [3] | Activity (Diaporthe ampelina [8]) | Activity (Diaporthe ampelina [9]) |
| --- | --- | --- | --- | --- | --- | --- | --- | --- | --- | --- |
| O=C1C2CC=CCC2C(=O)N1SC(Cl)(Cl)Cl (centres undefined) | Active |  |  |  |  |  |  |  |  |  |
| COc1cc(/C=C/c2ccccc2)cc(OC)c1 [3,5-O-DIMETHYLPINOSYLVIN] |  | inactive | 4.15 |  |  |  |  |  |  |  |
| CC(C)/C=C/c1c(O)cc(/C=C/c2ccc(O)c(O)c2)cc1O [ARACHIDIN-1] |  |  |  | inactive | inactive | inactive | inactive | 2.44 |  |  |
| COc1ccc(/C=C/c2cc(OC)cc(OC)c2)cc1 [TRISMETHOXYRESVERATROL] |  | Active | 4.07 |  |  |  |  |  |  |  |
| Oc1cc(O)cc(/C=C/c2ccccc2)c1 [PINOSYLVIN] |  | inactive | 2.25 |  |  | Active | inactive |  | inactive |  |
| CC(C)=CCc1c(O)cc(/C=C/c2ccccc2)cc1O [CHIRICANINE A] | Active |  |  | Active | inactive | inactive | inactive | 3.46 |  |  |
| CC1(C)C=Cc2c(O)cc(/C=C/c3ccc(O)cc3)cc2O1 [ARAHYPIN-5] | Active |  |  |  |  | inactive | inactive | 3.34 |  |  |
| Oc1ccc(/C=C/c2cc(O)cc(O)c2)cc1 [RESVERATROL] |  | inactive | 1.35 |  |  | Active | inactive |  | inactive |  |
| COc1cccc(/C=C/c2ccc(O)cc2)c1 [(E)-5-METHOXY-4'-STILBENOL] |  | Active |  |  |  |  |  | 3.14 | Active |  |
| Oc1cccc(CCc2ccccc2)c1 [3-PHENETHYLPHENOL] |  | Active |  |  |  |  |  | 3.19 | Active | Active |
| CC(C)/C=C/c1c(O)cc(/C=C/c2ccc(O)cc2)cc1O [ARACHIDIN-3] |  |  | 2.83 | inactive | inactive | inactive | inactive |  |  |  |
| CC(C)(O)C(O)Cc1cc(/C=C/c2cc(O)cc(O)c2)ccc1O (centres undefined) [ARAHYPIN-2] |  |  |  | inactive | Active | inactive | inactive | 1.36 |  |  |
| Oc1ccc(/C=C/c2ccccc2)cc1O |  | inactive |  |  |  | Active | inactive |  | inactive |  |
| CC(C)=CCC/C(C)=C/Cc1c(O)cc(/C=C/c2ccc(O)cc2O)cc1O [CHLOROPHORIN] |  | Active |  |  |  | Active | Active | 3.29 | Active |  |
| CC(C)=CCc1c(O)cc(/C=C/c2ccc(O)cc2)cc1O [ARACHIDIN-2] |  |  | 2.56 | inactive | inactive | inactive | inactive |  |  |  |
| COc1cccc(CCc2ccc(O)cc2)c1 |  | Active |  |  |  |  |  | 3.07 |  |  |
| CC(C)/C=C/c1c(O)cc(/C=C/C2=CC(=O)OC2CC(=O)O)cc1O (centres undefined) |  |  | 2.59 | inactive | inactive | inactive | inactive |  |  |  |
| COc1ccc(/C=C/c2cc(O)cc(O[C@@H]3O[C@H](CO)[C@@H](O)[C@H](O)[C@H]3O)c2)cc1O [RHAPONTIN] |  | Active |  |  |  |  | Active | 0.74 |  |  |
| CC(C)(O)C(O)Cc1c(O)cc(/C=C/c2ccc(O)cc2)cc1O (centres undefined) [ARAHYPIN-3] |  |  |  |  |  | inactive | inactive | 1.59 |  |  |
| COc1cc(/C=C/c2ccc(O)cc2)cc(OC)c1 [PTEROSTILBENE] |  | Active | 3.15 |  |  | Active | Active |  |  |  |
| Oc1ccc(/C=C/c2cccc(O)c2)cc1 [(E)-3,4'-STILBENDIOL] |  | Active | 2.08 |  |  |  |  |  |  |  |
| CC(C)/C=C/c1c(O)cc(/C=C/c2ccccc2)cc1O [ARAHYPIN-1] | Active |  |  | Active | Active | inactive | inactive | 3.71 |  |  |
| COc1cc(O)cc(/C=C/c2ccccc2)c1 [PINOSYLVIN METHYL ETHER] |  | Active | 3.21 |  |  |  |  |  | Active |  |
| CC(C)(O)C(O)Cc1c(O)cc(/C=C/c2ccccc2)cc1O (centres undefined) [ARAHYPIN-4] |  |  |  |  |  | inactive | inactive | 2.59 |  |  |
| Oc1cccc(/C=C/c2ccccc2)c1 [(E)-3-STILBENOL] |  | Active |  |  |  |  |  | 3.22 |  |  |

From ChEMBL document CHEMBL3045061, “Biological activity of peanut (Arachis hypogaea) phytoalexins and selected natural and synthetic Stilbenoids” (J Agric Food Chem, 2011)
